Data on 167 variants can be found in the RNAGym collection of RNA variant scans (doi:10.1002/anie.201605470).

Sequences and labels used below:
B1: Osa-1-4 twister ribozyme (parent)
chain: CCGCCUAACACUGCCAAUGCCGGUCCCAAGCCCGGAUAAAAGUGGAGGGGGCGG

This data set covers variants of B1. Briefly: self-cleavage, relative activity (ratio to wild type); higher = more cleavage; co-transcriptional. The essentials: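 A DNA template was synthesised for a 54-nucleotide twister ribozyme from Oryza sativa, with 97 % wild-type base and 1 % of each other base at each of the 48 positions downstream of the cleavage site. The ribozyme cleaved itself co-transcriptionally during 2 h of in vitro transcription at 37 °C. Reverse transcription with a template-switching oligonucleotide, PCR amplification and deep sequencing followed, and cleavage status came from reads with or without upstream sequence. Relative activity is the fraction cleaved normalised to wild type.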
For A40G U37G, the self-cleavage came out at 1.02.

For A40G U37A, the self-cleavage was 0.91.

Take A40G C15A: the self-cleavage was found to be 0.13.

Regarding A40G C15U, the self-cleavage is 0.13.

A40G C15G: the self-cleavage came out at 0.14.

For A39U G35C, the self-cleavage turned out to be 0.19.

As for A39U G35U, the self-cleavage turned out to be 0.87.

Regarding A39U G35A, the self-cleavage is 0.83.

For the variant A39U G48A, the self-cleavage amounted to 0.08.

Consider A39U G48U, for which the self-cleavage was 0.06.

Take A39U G48C: the self-cleavage was determined as 0.05.

For the variant A40G A41U, the self-cleavage was 0.91.

On to A40G A41C, for which the self-cleavage was 0.41.

As to A40G A41G, the self-cleavage amounted to 0.22.

Turning to A40G C31G, the self-cleavage was 0.08.

On to A40G C31A, for which the self-cleavage is 0.03.

A40G C31U: the self-cleavage is 0.16.

Take A40C C31G: the self-cleavage worked out at 0.02.

Take A40C C31A: the self-cleavage turned out to be 0.02.

Consider A40C C31U, for which the self-cleavage turned out to be 0.06.

Consider A40U A8G, for which the self-cleavage came out at 0.15.

Turning to A40U A8U, the self-cleavage turned out to be 0.07.

On to A40U A8C, for which the self-cleavage is 0.05.

With A40C G13C, the self-cleavage was 0.01.

For A40C G13A, the self-cleavage came out at 0.03.

Consider A40C G13U, for which the self-cleavage is 0.01.

On to A40U A46C, for which the self-cleavage was 0.05.

Regarding A40U A46U, the self-cleavage was 0.07.

With A40U A46G, the self-cleavage was 0.05.

For A40G G30U, the self-cleavage is 0.05.

A40G G30C: the self-cleavage was found to be 0.04.

Consider A40G G30A, for which the self-cleavage worked out at 0.03.

Regarding A40C U12C, the self-cleavage worked out at 0.07.

Turning to A40C U12A, the self-cleavage was found to be 0.5.

As to A40C U12G, the self-cleavage is 0.47.

On to A39U G53A, for which the self-cleavage was 0.49.

Take A39U G53C: the self-cleavage was found to be 0.07.

Consider A39U G53U, for which the self-cleavage was found to be 0.19.

On to A40G C21A, for which the self-cleavage turned out to be 0.25.

As to A40G C21G, the self-cleavage is 0.08.

Regarding A40G C21U, the self-cleavage amounted to 0.79.

A40C G44C: the self-cleavage was 0.09.

Regarding A40C G44U, the self-cleavage stood at 0.06.

With A40C G44A, the self-cleavage was determined as 0.09.

As to A40G C33G, the self-cleavage was determined as 0.06.

Turning to A40G C33A, the self-cleavage stood at 0.08.

Turning to A40G C33U, the self-cleavage worked out at 0.15.

For the variant A39U G22U, the self-cleavage amounted to 0.67.

Take A39U G22A: the self-cleavage is 0.93.

Consider A39U G22C, for which the self-cleavage was 0.06.

In the case of A39U G13A, the self-cleavage was determined as 0.05.

Regarding A39U G13C, the self-cleavage was determined as 0.03.

For the variant A39U G13U, the self-cleavage amounted to 0.02.

Turning to A39U G42U, the self-cleavage was found to be 0.07.

For the variant A39U G42C, the self-cleavage stood at 0.11.

On to A39U G42A, for which the self-cleavage is 0.17.

Regarding A40G C20G, the self-cleavage is 0.1.

A40G C20A: the self-cleavage worked out at 0.78.

Turning to A40G C20U, the self-cleavage was determined as 0.91.

On to A40G U43A, for which the self-cleavage came out at 0.21.

Turning to A40G U43G, the self-cleavage is 0.19.

Regarding A40G U43C, the self-cleavage came out at 0.14.

Turning to A40G C14A, the self-cleavage was 0.4.

Consider A40G C14U, for which the self-cleavage came to 0.2.

As to A40G C14G, the self-cleavage worked out at 0.11.

For A40C A41G, the self-cleavage was found to be 0.1.

In the case of A40C A41C, the self-cleavage turned out to be 0.28.

Regarding A40C A41U, the self-cleavage was determined as 0.42.

Consider A40C G19A, for which the self-cleavage amounted to 0.07.

A40C G19C: the self-cleavage was 0.02.

As to A40C G19U, the self-cleavage is 0.04.

In the case of A40C G49U, the self-cleavage was found to be 0.03.

With A40C G49C, the self-cleavage was found to be 0.02.

As for A40C G49A, the self-cleavage was determined as 0.04.

Consider A39U G19C, for which the self-cleavage was found to be 0.07.

For the variant A39U G19A, the self-cleavage was 0.35.

For A39U G19U, the self-cleavage was determined as 0.11.

For A39U U43A, the self-cleavage came to 0.43.

Take A39U U43C: the self-cleavage amounted to 0.12.

Take A39U U43G: the self-cleavage was determined as 0.18.

Regarding A39U G47U, the self-cleavage came out at 0.11.

As to A39U G47A, the self-cleavage is 0.13.

For the variant A39U G47C, the self-cleavage stood at 0.07.

A40C A46U: the self-cleavage amounted to 0.03.

Take A40C A46G: the self-cleavage is 0.02.

Take A40C A46C: the self-cleavage amounted to 0.04.

Consider A39U U18G, for which the self-cleavage was 0.88.

Regarding A39U U18A, the self-cleavage turned out to be 0.95.

Turning to A39U U18C, the self-cleavage worked out at 0.97.

A40C G54U: the self-cleavage worked out at 0.12.

For the variant A40C G54C, the self-cleavage came out at 0.07.

With A40C G54A, the self-cleavage worked out at 0.09.

As for A40G A46U, the self-cleavage stood at 0.08.

On to A40G A46C, for which the self-cleavage amounted to 0.06.

For the variant A40G A46G, the self-cleavage is 0.05.

A40C A8C: the self-cleavage worked out at 0.04.

Take A40C A8G: the self-cleavage was found to be 0.05.

For the variant A40C A8U, the self-cleavage stood at 0.04.

Turning to A39U G51U, the self-cleavage amounted to 0.28.

Take A39U G51A: the self-cleavage was determined as 0.61.

With A39U G51C, the self-cleavage was 0.06.

With A40C C15A, the self-cleavage was 0.05.

As for A40C C15G, the self-cleavage was determined as 0.04.

With A40C C15U, the self-cleavage was 0.05.

Consider A40G C27G, for which the self-cleavage is 0.09.

With A40G C27A, the self-cleavage was 0.11.

As for A40G C27U, the self-cleavage worked out at 0.11.

A40C U24G: the self-cleavage amounted to 0.01.

As to A40C U24A, the self-cleavage is 0.04.

In the case of A40C U24C, the self-cleavage came out at 0.03.

Regarding A40C C52U, the self-cleavage came to 0.1.

With A40C C52G, the self-cleavage was 0.09.

A40C C52A: the self-cleavage was found to be 0.11.

For A40G G47A, the self-cleavage was determined as 0.11.

Regarding A40G G47C, the self-cleavage came to 0.06.

A40G G47U: the self-cleavage turned out to be 0.1.

A40C G51C: the self-cleavage is 0.04.

As to A40C G51U, the self-cleavage is 0.06.

With A40C G51A, the self-cleavage was 0.06.

Turning to A40C C32U, the self-cleavage was determined as 0.03.

In the case of A40C C32A, the self-cleavage turned out to be 0.04.

In the case of A40C C32G, the self-cleavage is 0.03.

A39U G30A: the self-cleavage amounted to 0.04.

A39U G30U: the self-cleavage stood at 0.05.

As for A39U G30C, the self-cleavage amounted to 0.05.

Turning to A40G G22A, the self-cleavage is 0.46.

For the variant A40G G22U, the self-cleavage came to 0.16.

Regarding A40G G22C, the self-cleavage was 0.06.

For A39U G54A, the self-cleavage stood at 0.73.

Take A39U G54U: the self-cleavage worked out at 0.77.

In the case of A39U G54C, the self-cleavage was 0.73.

In the case of A40G C26U, the self-cleavage is 0.13.

For A40G C26A, the self-cleavage amounted to 0.05.

A40G C26G: the self-cleavage is 0.14.

Turning to A40G U12A, the self-cleavage came out at 0.75.

Turning to A40G U12C, the self-cleavage worked out at 0.79.

A40G U12G: the self-cleavage was found to be 0.28.

Take A39U G44C: the self-cleavage turned out to be 0.91.

Turning to A39U G44A, the self-cleavage came out at 0.77.

Regarding A39U G44U, the self-cleavage came out at 0.9.

As to A40G, the self-cleavage came to 0.91.

With A40C, the self-cleavage stood at 0.09.

For the variant A40U, the self-cleavage worked out at 0.85.

Consider A40G C9G, for which the self-cleavage stood at 0.18.

Take A40G C9U: the self-cleavage is 0.23.

In the case of A40G C9A, the self-cleavage stood at 0.09.

Turning to A40U C9A, the self-cleavage is 0.09.

As to A40U C9U, the self-cleavage was 0.2.

Consider A40U C9G, for which the self-cleavage stood at 0.17.

For A40C G30A, the self-cleavage stood at 0.02.

For A40C G30C, the self-cleavage stood at 0.02.

For A40C G30U, the self-cleavage turned out to be 0.01.

As for A40G G13A, the self-cleavage came to 0.06.

On to A40G G13U, for which the self-cleavage was determined as 0.02.

As for A40G G13C, the self-cleavage was 0.03.

Take A39U U12A: the self-cleavage amounted to 0.59.

Turning to A39U U12C, the self-cleavage is 0.15.

For the variant A39U U12G, the self-cleavage worked out at 0.15.

Take A39U G23A: the self-cleavage is 0.26.

With A39U G23U, the self-cleavage was 0.05.

On to A39U G23C, for which the self-cleavage is 0.06.

For the variant A39U C52U, the self-cleavage came to 1.

As to A39U C52A, the self-cleavage came out at 0.96.

As for A39U C52G, the self-cleavage stood at 1.01.

For the variant A40G G44C, the self-cleavage stood at 0.64.

As for A40G G44U, the self-cleavage was determined as 0.38.

A40G G44A: the self-cleavage was 0.21.
